Publication PMC6300982 (Chemosphere, 2015)

What was measured:
Assay type in all cases: biochemical
UGT1A6 = target: T1, UGT1A6 (Homo sapiens, UniProt P19224); assay: single-concentration; settings: read-out: % inhibition at 100 μM
T1 sequence (P19224 27-532): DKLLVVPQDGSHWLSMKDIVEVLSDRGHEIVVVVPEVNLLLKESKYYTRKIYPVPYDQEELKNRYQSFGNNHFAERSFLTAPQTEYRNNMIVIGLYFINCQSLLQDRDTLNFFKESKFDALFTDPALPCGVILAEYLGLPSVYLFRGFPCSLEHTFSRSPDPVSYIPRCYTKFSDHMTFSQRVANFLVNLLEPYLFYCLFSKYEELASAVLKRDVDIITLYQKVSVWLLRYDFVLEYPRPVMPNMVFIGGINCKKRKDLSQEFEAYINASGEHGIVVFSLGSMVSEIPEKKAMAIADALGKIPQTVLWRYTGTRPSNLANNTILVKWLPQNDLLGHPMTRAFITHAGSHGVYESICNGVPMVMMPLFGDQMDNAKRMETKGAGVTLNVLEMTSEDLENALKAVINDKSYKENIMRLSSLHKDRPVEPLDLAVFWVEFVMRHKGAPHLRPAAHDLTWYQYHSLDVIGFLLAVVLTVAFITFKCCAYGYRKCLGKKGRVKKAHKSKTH

UGT1A3 [1] = target: T2, UGT1A3 (Homo sapiens, UniProt P35503); assay: inhibition kinetics of 4-MU glucuronidation by recombinant enzyme
T2 sequence (P35503 29-534): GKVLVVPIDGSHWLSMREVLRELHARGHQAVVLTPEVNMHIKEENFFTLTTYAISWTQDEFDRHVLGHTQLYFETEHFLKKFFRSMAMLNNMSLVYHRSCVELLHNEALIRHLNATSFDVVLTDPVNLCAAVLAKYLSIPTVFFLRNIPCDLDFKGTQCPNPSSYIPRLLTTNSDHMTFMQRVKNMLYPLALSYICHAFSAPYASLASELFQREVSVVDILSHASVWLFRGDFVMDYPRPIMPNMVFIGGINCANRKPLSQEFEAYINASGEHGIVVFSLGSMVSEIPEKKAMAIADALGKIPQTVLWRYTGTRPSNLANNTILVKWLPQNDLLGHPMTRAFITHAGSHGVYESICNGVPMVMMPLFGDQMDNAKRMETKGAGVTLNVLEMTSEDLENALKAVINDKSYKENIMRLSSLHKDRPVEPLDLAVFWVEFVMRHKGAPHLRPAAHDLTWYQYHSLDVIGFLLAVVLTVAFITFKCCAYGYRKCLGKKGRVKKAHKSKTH
How it was run: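 Insect-cell-expressed human UGT1A3 glucuronidating 4-MU across several substrate and test compound concentrations. Buffer: 5 mM UDPGA, 5 mM MgCl2, 50 mM Tris-HCl pH 7.4. 5 min preincubation, started with UDPGA, 37 °C. 4-MUG quantified by HPLC-UV at 316 nm against internal standard. Dixon and Lineweaver–Burk plots gave inhibition type; Ki from secondary plot of Lineweaver–Burk slopes versus inhibitor concentration.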

UGT1A9 = target: T3, UGT1A9 (Homo sapiens, UniProt O60656); assay: single-concentration; settings: read-out: % inhibition at 100 μM
T3 sequence (O60656 26-530): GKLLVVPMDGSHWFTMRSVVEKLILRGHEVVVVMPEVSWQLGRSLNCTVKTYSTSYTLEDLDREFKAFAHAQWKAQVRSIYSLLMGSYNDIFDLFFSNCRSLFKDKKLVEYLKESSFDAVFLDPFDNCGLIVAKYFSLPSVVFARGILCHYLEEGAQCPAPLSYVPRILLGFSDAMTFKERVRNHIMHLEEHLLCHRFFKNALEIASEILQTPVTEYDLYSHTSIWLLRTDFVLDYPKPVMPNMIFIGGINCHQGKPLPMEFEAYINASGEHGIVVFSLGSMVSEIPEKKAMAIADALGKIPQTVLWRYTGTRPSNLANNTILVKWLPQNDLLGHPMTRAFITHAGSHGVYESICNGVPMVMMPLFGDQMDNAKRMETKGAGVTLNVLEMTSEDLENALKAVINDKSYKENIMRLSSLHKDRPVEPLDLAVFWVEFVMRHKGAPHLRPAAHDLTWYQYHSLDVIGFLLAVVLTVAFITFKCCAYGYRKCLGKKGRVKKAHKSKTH

UGT1A3 [2] = target: T2, UGT1A3; assay: dose-dependent inhibition of 4-MU glucuronidation, HPLC-UV; settings: read-out: % inhibition at 100 μM
UGT2B7 = target: T4, UGT2B7 (Homo sapiens, UniProt P16662); assay: single-concentration; settings: read-out: % inhibition at 100 μM
T4 sequence (P16662 24-529): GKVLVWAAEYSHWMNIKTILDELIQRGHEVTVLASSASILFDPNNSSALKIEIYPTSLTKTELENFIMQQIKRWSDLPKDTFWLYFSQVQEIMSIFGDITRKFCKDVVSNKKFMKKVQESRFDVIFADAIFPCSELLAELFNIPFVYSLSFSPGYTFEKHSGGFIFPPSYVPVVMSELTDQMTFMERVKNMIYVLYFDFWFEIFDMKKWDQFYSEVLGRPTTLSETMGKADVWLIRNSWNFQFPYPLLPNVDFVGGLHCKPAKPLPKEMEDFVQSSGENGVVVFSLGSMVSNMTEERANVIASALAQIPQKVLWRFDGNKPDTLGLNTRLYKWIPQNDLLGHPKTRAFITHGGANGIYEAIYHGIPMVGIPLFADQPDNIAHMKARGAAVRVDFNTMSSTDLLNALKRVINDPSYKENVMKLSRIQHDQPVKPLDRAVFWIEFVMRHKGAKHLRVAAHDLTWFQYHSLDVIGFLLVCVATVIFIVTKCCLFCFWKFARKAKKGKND

UGT1A3 [3] = target: T2, UGT1A3; assay: glucuronidation of 4-MU by recombinant enzyme, HPLC-UV

SMILES	inhibition at 100 µM (UGT1A6) [%]	Ki (UGT1A3 [1]) [µM]	inhibition at 100 µM (UGT1A9) [%]	inhibition at 100 µM (UGT1A3 [2]) [%]	inhibition at 100 µM (UGT2B7) [%]	glucuronidation of 4-MU by recombinant enzyme, HPLC-UV (UGT1A3 [3])
O=C(Oc1ccccc1)c1ccccc1C(=O)Oc1ccccc1 [DPhP, diphenyl phthalate]	49.1	0.89	76.4			
CCCCCCCCOC(=O)c1ccccc1C(=O)OCCCCCCCC [DNOP, di-n-octyl ortho-phthalate]			45.6	41.8	48.8	
Cc1cc(=O)oc2cc(O)ccc12 [4-MU, 4-Methylμmbelliferone]						Determination of inhibition kinetics of DPhP towards UGT1A3-catalyzed glucuronidation of 4-MU
